# Hits are enriched below; roughly 1.7% of the tested compounds scored in any of these assays.
# STEP inh – blocks human striatal-enriched tyrosine phosphatase | AID 588621 | recombinant STEP, OMFP fluorogenic substrate, fluorescence | 360,000 compounds, 0.25% hits | inhibition, % at 20 µM | P54829;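 active = inhibition at 20 µM, scaled per plate between control wells, above about 37%, limit read from the data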;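 also: 0% = DMSO with enzyme and substrate and 100% = substrate only without enzyme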
#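 Assay system: isolated STEP enzyme / Timing: 20 min at room temperature, dark / Doses: 20 µM, 1% DMSO / Technique: fluorescence intensity, excitation 480 nm, emission 540 nm / Reagent: fluorogenic phosphatase substrate OMFP at 25 µM final / Measure: percent inhibition scaled to no-enzyme and uninhibited-enzyme controls, plate-pattern corrected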
# SUMO1-SIM PPI – alters human SUMO1 binding to SIM partners | P63165 | SUMO1 binding to a labelled peptide, TR-FRET, 1 h | inhibition, % at 20 µM | 360,000 compounds, 0.33% hits; in the data active = inhibition above about 37%
# Target sequence (P63165 whole entry, looked up): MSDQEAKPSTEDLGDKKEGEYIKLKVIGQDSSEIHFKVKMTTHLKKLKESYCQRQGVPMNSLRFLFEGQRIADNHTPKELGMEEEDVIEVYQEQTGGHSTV
# DNMT1 inh – inhibitors of human DNMT1; P26358; DNMT1 molecular beacon, Hinp1I cleavage, fluorescence; inhibition (reported as % activation of signal), % at 10 µM; 360,000 compounds, 0.83% hits; AID 588458; in the data active = inhibition above about 50%
# LMPTP inh – LMPTP (human) inhibition. AID 651560. recombinant LMPTP-A, OMFP fluorogenic substrate, fluorescence intensity. P24666. inhibition, % at 20 µM. 360,000 compounds, 0.22% hits;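 active = compounds that cut the enzyme signal by at least half of the control window in the single-dose screen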;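 also: plate controls were DMSO wells with enzyme plus substrate for no effect and substrate without enzyme for full effect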
# Target sequence (P24666 whole entry, looked up): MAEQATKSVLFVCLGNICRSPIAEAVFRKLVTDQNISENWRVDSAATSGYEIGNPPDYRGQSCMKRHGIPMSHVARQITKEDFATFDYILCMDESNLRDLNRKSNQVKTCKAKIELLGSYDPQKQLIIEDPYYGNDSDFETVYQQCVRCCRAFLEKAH
#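 Test system: LMPTP-A phosphatase enzyme. Amount: LMPTP-A at 0.625 nM final in the reaction. Reagent: OMFP substrate, 400 µM final. Times: 50 min at room temperature. Signal: endpoint fluorescence intensity from OMFP dephosphorylation. Read-out basis: % inhibition. Benchmarks: no-enzyme and uninhibited controls.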
# Scp1 inh – blocks human Scp-1 phosphatase activity | AID 493091 | inhibition, % at 20 µM | Q9GZU7 | Recombinant Scp1, phosphopeptide, malachite green phosphate absorbance | 340,000 compounds, 0.88% hits;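 active = inhibition above about 50% at 20 µM, limit read from the data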;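 also: plate controls were DMSO wells with enzyme for no effect and wells lacking enzyme for full effect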
# Target sequence (Q9GZU7 76-261 limits assumed): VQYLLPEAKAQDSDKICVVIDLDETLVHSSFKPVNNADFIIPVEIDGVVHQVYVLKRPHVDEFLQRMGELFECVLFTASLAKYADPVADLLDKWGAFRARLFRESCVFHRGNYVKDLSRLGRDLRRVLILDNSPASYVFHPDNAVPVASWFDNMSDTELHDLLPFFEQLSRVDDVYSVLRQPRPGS
#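 assay system = SCP-1 phosphatase catalytic domain, residues 76-261 | buffer or medium = 50 mM Tris acetate pH 5.5, 0.005% Tween-20, 10 mM MgCl2 | incubation = enzyme reaction 45 min at room temperature, colour 5 min, stabilisation 30 min | signal = Phosphate-binding colour reagent, absorbance read at 630 nm | measure = % inhibition at 20 µM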
# Scp-1 conf – confirmation of human Scp-1 phosphatase inhibitors; shares compounds with Scp1 inh; 2,500 compounds, 61% hits; recombinant SCP-1 catalytic domain, phosphate release, malachite green absorbance; inhibition, % at 20 µM;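 also: plate controls were DMSO with enzyme for no effect and buffer wells lacking enzyme for full effect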
# Scp-1 MG ctr – counter-screen for Scp-1 inhibitors: colorimetric interference; Colorimetric interference counterscreen, malachite green absorbance 630 nm; apparent inhibition (interference), % at 20 µM; 2,500 tested, under 10 active; shares compounds with Scp1 inh;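 also: compounds added after enzyme reaction finished so only phosphate colour detection is probed; plate controls were DMSO wells with completed Scp-1 reaction for no effect and substrate wells lacking enzyme for full effect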
# Scp-1 Tm shift – Scp-1 (human) binding by thermal shift. 1,500 compounds, 25% hits. shares compounds with Scp1 inh. AID 540329. Recombinant SCP1, Sypro Orange thermal shift Tm. thermal shift relative to vanadate control, % at 40 µM;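 active = substances whose mean melting-temperature shift, as a percentage of the reference inhibitor's shift, reaches about 5.3%, limit read from the data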;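 also: 0% = Tm of DMSO wells and 100% = Tm with sodium orthovanadate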
# DNMT1 inh conf – DNMT1 inhibition confirmation, single concentration. 2,300 compounds, 8% hits. inhibition, % at 10 µM. DNMT1 molecular beacon HinP1I cleavage, fluorescence. shares compounds with DNMT1 inh;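 active = average inhibition of at least 30% in the single-concentration confirmation test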
# Beacon interf – counter-screen for DNMT1 inhibitors: spectral interference; shares compounds with DNMT1 inh; DNMT1 molecular beacon spectral interference counterscreen, fluorescence 485/520; activation (fluorescence interference), % at 10 µM; 2,300 compounds, 1% hits; AID 602387;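 active = activation of at least 30% at 10 µM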;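 also: DNMT1 catalytic domain with a HinP1I cleavage step and a FAM/dabcyl DNA beacon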
# Starred values were filed as active, the others as inactive; . = no result shown.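 The calls were made as follows, unless noted: active = inhibition of at least 30% at 20 µM; inactive = the rest.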
SMILES,STEP inh,SUMO1-SIM PPI,DNMT1 inh,LMPTP inh,Scp1 inh,Scp-1 conf,Scp-1 MG ctr,Scp-1 Tm shift,DNMT1 inh conf,Beacon interf
O=C(CCCN1C(=O)/C(=C\c2ccco2)SC1=S)Nc1ccc2ccccc2c1,1,6,-7,8,-4,.,.,.,.,.
C[C@H](N)C(=O)N1CCC(C(=O)N[C@@H](Cc2ccccc2)C(=O)Nc2ccc(F)cc2)CC1,2,7,-6,1,4,.,.,.,.,.
CCc1nnc(NC(=O)c2cc(-c3ccco3)nc3ccccc23)s1,10,51*,92*,45,65*,45*,-15,8.5*,23,-1
COc1ccc(N2Cc3cccc(C(=O)O)c3C2=O)cc1,6,16,87*,7,82*,71*,-10,0,15,-1
CC1=NN(c2ccc(Cl)c(C(=O)O)c2)C(=O)C1,9,41*,68*,8,75*,53*,-8,9.5*,8,1
O=C(c1coc(=O)c(Br)c1)N1CCOCC1,38,-6,74*,13,68*,60*,-12,-17,0,0
NC(=S)n1[nH]c(-c2ccc([N+](=O)[O-])cc2)c(N=Nc2ccccc2[N+](=O)[O-])c1=O,7,5,85*,10,63*,38*,-19,10*,-2,-8
CC1CN(S(=O)(=O)c2cccc(C(=O)OCc3cc(=O)oc4cc(O)ccc34)c2)CC(C)O1 (stereo unspecified),-2,1,14,3,18,.,.,.,.,.
O=C(COC(=O)/C=C/c1ccco1)Nc1ccccc1,0,-11,25,14,46,.,.,.,.,.
c1ccc(-c2cc(-c3nn4c(-c5ccco5)nnc4s3)c3ccccc3n2)cc1,8,18,55*,3,92*,43*,-1,7.3*,4,-3
COc1cc(O)c(C(C)=O)c(CC(=O)O)c1,1,4,50*,1,64*,49*,-12,9.4*,10,-1
CCc1ccc(NC(=O)CCn2nc(C)c(S(=O)(=O)N3CCCCC3)c2C)cc1,-5,2,1,1,-4,.,.,.,.,.
CSc1ccc(NC(=O)CSc2nc3[nH]c(=O)cc(O)c3s2)cc1,10,12,52*,48,71*,40*,-21,14*,2,-2
O=c1cc(CSc2nnc(-c3cccs3)n2Cc2ccccc2)nc2sc3ccccc3n12,5,4,96*,25,75*,68*,-6,-24,1,0
O=C(N=Nc1c(O)[nH]c2ccccc12)c1cccc(S(=O)(=O)N2CCCCC2)c1,-1,-2,6,9,13,.,.,.,.,.
COc1ccc(S(=O)(=O)N2Cc3ccccc3CC2C(=O)O)cc1 (stereo unspecified),4,19,60*,0,75*,64*,-15,0,0,-1
O=C(NCCc1ccccc1)C1CC(=O)N(c2ccc3c(c2)OCCO3)C1 (stereo unspecified),1,3,0,-1,-1,-17,-12,.,.,.
O=C(COc1ccccc1Cl)Nc1nnc(S(=O)(=O)N2CCCC2)s1,2,18,6,0,3,.,.,.,.,.
COc1ccc(N2CC(NS(=O)(=O)c3ccc(F)cc3)CC2=O)cc1 (stereo unspecified),-1,0,-2,0,-5,-8,-11,.,.,.
CCS(=O)(=O)N1Cc2cc(C(=O)NCC3CC3)nc(-c3cccc(-c4cccnc4)c3)c2[C@@H]1CCO,.,-2,.,1,.,.,.,.,.,.
CC1(C(=O)NS(=O)(=O)c2ccc(Cl)cc2)CCN1C(=O)c1ccc(C2CCCCC2)cc1 (stereo unspecified),0,5,2,1,.,.,.,.,.,.
COCCn1c(C)cc(C(=O)COC(=O)c2cc3c(s2)CCC3)c1C,-2,6,105*,8,52*,70*,-10,-22,5,4
N#CC(C#N)=Cc1cccn1-c1ccc(C(=O)O)cc1,24,-6,101*,7,70*,61*,-13,1,21,-1
Cc1ccc(C(=O)O)cc1-c1ccc(C=C2C(=O)c3ccccc3C2=O)o1,42*,13,73*,13,79*,47*,-23,12*,7,0
COc1ccc(Nc2nnc(-c3ccc(C(N)=O)cc3)c3ccccc23)cc1,1,1,-7,0,-5,.,.,.,.,.
SMILES,STEP inh,SUMO1-SIM PPI,DNMT1 inh,LMPTP inh,Scp1 inh,Scp-1 conf,Scp-1 MG ctr,Scp-1 Tm shift,DNMT1 inh conf,Beacon interf
N#Cc1ccccc1CN1C(=O)S/C(=C/c2cccn2-c2ccc(C(=O)O)cc2)C1=O,12,-13,106*,14,92*,63*,-21,-3,4,1
COc1ccccc1NC(=O)COC(=O)c1cc2c(s1)CCC2,40,11,94*,27,66*,73*,-4,0,2,14
CCCC1CCC(c2ccc(OCC)cc2)=CC1=O (stereo unspecified),2,-11,0,2,-15,.,.,.,.,.
O=C(CCS(=O)(=O)c1ccc(Cl)cc1)Nc1ccccc1Br,2,3,1,1,6,.,.,.,.,.
Cc1cccc(NC(=O)CNC(=O)CCc2nc3sc4c(c3c(=O)[nH]2)CCCC4)c1C,12,21,84*,36,73*,75*,-15,13*,26,14
FC(F)(F)Oc1ccc(Nc2nc(N3CCOCC3)nc(N3CCOCC3)n2)cc1,-1,-1,3,2,-1,.,.,.,.,.
Cc1cccc(N2NC(=O)/C(=C/c3ccc(-c4ccc(Cl)c(C(=O)O)c4)o3)C2=O)c1,21,30,84*,26,71*,56*,-23,12*,12,0
CC(C)(C)c1cc(NS(=O)(=O)c2cccs2)no1,0,3,1,-1,-6,.,.,.,.,.
CCCCc1ccc(S(=O)(=O)Nc2nnc(C)s2)cc1,3,5,-2,-1,5,.,.,.,.,.
CC1=CCC(C(=O)O)C(C(=O)NC2CCCCC2)C1 (stereo unspecified),22,51*,79*,1,100*,75*,-7,-23,0,2
CC(OC(=O)c1ccc(Cl)cc1)C(=O)NCC1CCCCC1 (stereo unspecified),1,-1,1,-1,-3,.,.,.,.,.
